Test results from ChEMBL document CHEMBL1142699 (J Med Chem, 2005).
Active and inactive are the calls of the source. No cut-off for these calls is given here. Numbered stars: 1 amine (or outer) side, 2 acyl side, 3 side chain; on linkers, the order of the positions; unused ones are H or OH. Square brackets hold non-standard residues; d marks the D form. Peptide text beside a SMILES is read from it. X1 = N[C@@H](Cc1ccccc1)CN(CC(=O)[*:2])[*:1]; Phe(4-F) = N[C@@H](Cc1ccc(F)cc1)C(=O)O

Legend:
[1] = molecular target: T1, Nociceptin receptor (Homo sapiens, UniProt P41146); test: Agonist potency against GTPgammaS binding in CHO cell membranes expressing the human NOP receptor (CHOhNOP)
T1 sequence (P41146 whole entry): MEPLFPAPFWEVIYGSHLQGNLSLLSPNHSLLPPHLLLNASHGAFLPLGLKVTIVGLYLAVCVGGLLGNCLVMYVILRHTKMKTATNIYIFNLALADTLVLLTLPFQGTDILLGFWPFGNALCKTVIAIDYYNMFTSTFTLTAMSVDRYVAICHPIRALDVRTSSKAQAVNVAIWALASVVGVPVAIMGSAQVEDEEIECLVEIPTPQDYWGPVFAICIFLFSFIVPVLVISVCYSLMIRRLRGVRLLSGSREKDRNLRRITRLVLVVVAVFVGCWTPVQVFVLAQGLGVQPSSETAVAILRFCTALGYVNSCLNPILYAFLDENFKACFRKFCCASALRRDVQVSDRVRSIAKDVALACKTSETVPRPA

[2] = molecular target: Nociceptin receptor (Mus musculus) (UniProt P35377); test: Inhibition of electrically evoked contraction of mouse vas deferens; Effect evident only in some tissues; type: functional; settings: filed as agonist
Chain of Nociceptin receptor (Mus musculus) (P35377 whole entry): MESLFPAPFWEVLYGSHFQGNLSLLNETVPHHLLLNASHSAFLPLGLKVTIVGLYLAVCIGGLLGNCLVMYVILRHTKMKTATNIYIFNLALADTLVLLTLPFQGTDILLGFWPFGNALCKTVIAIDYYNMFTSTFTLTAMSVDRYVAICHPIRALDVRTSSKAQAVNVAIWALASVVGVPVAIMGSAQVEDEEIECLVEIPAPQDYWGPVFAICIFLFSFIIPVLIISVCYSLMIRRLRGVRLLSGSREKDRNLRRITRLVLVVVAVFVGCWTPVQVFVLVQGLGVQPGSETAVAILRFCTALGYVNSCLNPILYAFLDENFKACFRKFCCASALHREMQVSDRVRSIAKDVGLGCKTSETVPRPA

[3] = molecular target: Nociceptin receptor (Cavia porcellus) (UniProt P47748); test: Antagonistic potency against N/OFQ in electrically evoked contractions of guinea pig ileum at 1 uM; type: functional, tissue-based
Chain of Nociceptin receptor (Cavia porcellus) (P47748 whole entry): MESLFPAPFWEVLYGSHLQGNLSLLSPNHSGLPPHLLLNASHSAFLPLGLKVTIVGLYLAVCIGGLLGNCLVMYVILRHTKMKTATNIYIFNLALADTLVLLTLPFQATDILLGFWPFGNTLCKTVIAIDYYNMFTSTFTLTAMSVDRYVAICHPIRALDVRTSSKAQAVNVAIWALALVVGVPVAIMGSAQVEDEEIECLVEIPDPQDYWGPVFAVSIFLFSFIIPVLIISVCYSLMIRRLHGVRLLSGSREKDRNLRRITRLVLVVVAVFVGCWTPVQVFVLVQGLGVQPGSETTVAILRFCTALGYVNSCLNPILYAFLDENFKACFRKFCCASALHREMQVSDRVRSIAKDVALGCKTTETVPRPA

[4] = molecular target: Nociceptin receptor (Mus musculus) (UniProt P35377); test: Maximal inhibition of electrically evoked contraction of mouse vas deferens; Effect evident only in some tissues; type: functional; settings: filed as agonist
[5] = molecular target: T1, Nociceptin receptor; test: Receptor binding affinity for recombinant human N/OFQ peptide receptor (NOP) expressed in chinese hamster ovary cells; type: cell-based, CHO
[6] = molecular target: Nociceptin receptor (Cavia porcellus) (UniProt P47748); test: Maximal inhibition of electrically evoked contraction of guinea pig ileum; Effect evident only in some tissues; type: functional, tissue-based; settings: filed as agonist
[7] = molecular target: Nociceptin receptor (Cavia porcellus) (UniProt P47748); test: Inhibition of electrically evoked contraction of guinea pig ileum; Effect evident only in some tissues; type: functional, tissue-based; settings: filed as agonist
[8] = molecular target: Nociceptin receptor (Mus musculus) (UniProt P35377); test: Antagonistic potency against N/OFQ in electrically evoked contraction of mouse vas deferens at 1 uM; type: functional, tissue-based
Summary of the method: (§1)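 Male Swiss mice (25-30 g). Vas deferens in 5 mL baths of Mg2+-free Krebs at 33 °C, 0.3 g tension, field-stimulated with supramaximal 1 ms pulses at 0.05 Hz, isotonic recording.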

[9] = molecular target: T1, Nociceptin receptor; test: Inhibition of forskolin stimulated cAMP levels in CHO cells expressing the human NOP receptor (CHOhNOP)
[10] = molecular target: Nociceptin receptor (Mus musculus, UniProt P35377); test: (§2) Inhibition of electrically evoked contraction of mouse vas deferens; type: functional
Chain of Nociceptin receptor (Mus musculus, UniProt P35377) (P35377 whole entry): as the sequence (P35377 whole entry) above
Summary of the method: (§3)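 Vas deferens from male Swiss mice (25-30 g), in Mg2+-free Krebs at 33 °C under 0.3 g resting tension. Field-stimulated with 1 ms supramaximal pulses at 0.05 Hz; twitches recorded isotonically. After ~1 h equilibration, cumulative concentration-response curves in 0.5 log steps. […] 5-8 experiments.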

[11] = molecular target: Nociceptin receptor (Cavia porcellus) (UniProt P47748); test: Maximal inhibition of electrically evoked contraction of guinea pig ileum; type: functional, tissue-based
[12] = molecular target: Nociceptin receptor (Cavia porcellus, UniProt P47748); test: Inhibition of electrically evoked contraction of guinea pig ileum; type: functional, tissue-based
Chain of Nociceptin receptor (Cavia porcellus, UniProt P47748) (P47748 whole entry): as the sequence (P47748 whole entry) above
Summary of the method: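 Guinea pig ileum from albino animals (250-300 g), in Krebs at 37 °C under 0.3 g resting tension. Field-stimulated with 1 ms supramaximal pulses at 0.05 Hz; twitches recorded isotonically. After ~1 h equilibration, cumulative concentration-response curves in 0.5 log steps. […] 5-8 experiments.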

[13] = molecular target: Nociceptin receptor (Mus musculus) (UniProt P35377); test: Maximal inhibition of electrically evoked contraction of mouse vas deferens; type: functional, tissue-based
[14] = molecular target: Nociceptin receptor (Mus musculus) (UniProt P35377); test: Maximal inhibition of electrically evoked contraction of mouse vas deferens at 10 uM; type: functional, tissue-based
[15] = molecular target: Nociceptin receptor (Cavia porcellus) (UniProt P47748); test: Maximal inhibition of electrically evoked contraction of guinea pig ileum at 10 uM; type: functional, tissue-based
[16] = molecular target: Nociceptin receptor (Cavia porcellus) (UniProt P47748); test: Antagonistic potency against N/OFQ in electrically evoked contractions of guinea pig ileum at 10 uM; type: functional, tissue-based
[17] = molecular target: Nociceptin receptor (Mus musculus) (UniProt P35377); test: as §2; type: functional; summary of the method: as §3
[18] = molecular target: Nociceptin receptor (Mus musculus) (UniProt P35377); test: Antagonistic potency against N/OFQ in electrically evoked contraction of mouse vas deferens at 10 uM; type: functional, tissue-based; summary of the method: as §1
[19] = molecular target: Nociceptin receptor (Cavia porcellus) (UniProt P47748); test: Inhibition of electrically evoked contraction of guinea pig ileum at 10 uM; type: functional, tissue-based

| Compound | EC50 [1] | Ki [5] | EC50 [9] | EC50 [10] | EC50 [12] | further results |
| --- | --- | --- | --- | --- | --- | --- |
| CC(C)C[C@H](NC(=O)[C@H](CCCCN)NC(=O)[C@H](CCCN=C(N)N)NC(=O)[C@H](C)NC(=O)[C@H](CO)NC(=O)[C@H](CCCCN)NC(=O)[C@H](CCCN=C(N)N)NC(=O)[C@H](C)NC(=O)CNC(=O)[C@@H](NC(=O)[C@H](Cc1ccc(F)cc1)NC(=O)CNC(=O)CNC[C@@H](N)Cc1ccccc1)[C@@H](C)O)C(=O)N[C@@H](C)C(=O)N[C@@H](CC(N)=O)C(=O)N[C@@H](CCC(N)=O)C(N)=O (H-[X1]G[Phe(4-F)]TGARKSARKLANQ-NH2) | 0.813 nM | 0.0479 nM | 0.479 nM | – | – | Activity [2]: Agonist; pKb [3]: 8.32; Emax [4]: Agonist; Emax [6]: Agonist; Log EC50 [7]: Agonist; pKb [8]: 7.9 |
| C[C@H](NC(=O)CNC(=O)[C@@H](NC(=O)[C@H](Cc1ccccc1)NC(=O)CNC(=O)CNC[C@@H](N)Cc1ccccc1)[C@@H](C)O)C(=O)N[C@@H](CCCN=C(N)N)C(=O)N[C@@H](CCCCN)C(=O)N[C@@H](CO)C(=O)N[C@@H](C)C(=O)N[C@@H](CCCN=C(N)N)C(=O)N[C@@H](CCCCN)C(=O)N[C@@H](CCCN=C(N)N)C(=O)N[C@@H](CCCCN)C(=O)N[C@@H](CC(N)=O)C(=O)N[C@@H](CCC(N)=O)C(N)=O (H-[X1]GFTGARKSARKRKNQ-NH2) | 0.933 nM | 0.0316 nM | 0.24 nM | – | – | – |
| CC(C)C[C@H](NC(=O)[C@H](CCCCN)NC(=O)[C@H](CCCN=C(N)N)NC(=O)[C@H](C)NC(=O)[C@H](CO)NC(=O)[C@H](CCCCN)NC(=O)[C@H](CCCN=C(N)N)NC(=O)[C@H](C)NC(=O)CNC(=O)[C@@H](NC(=O)[C@H](Cc1ccc(F)cc1)NC(=O)CNC(=O)CNC(=O)[C@@H](N)Cc1ccccc1)[C@@H](C)O)C(=O)N[C@@H](C)C(=O)N[C@@H](CC(N)=O)C(=O)N[C@@H](CCC(N)=O)C(N)=O | – | – | – | 2.57 nM | 1.86 nM | Emax [11]: 56%; Emax [13]: 92% |
| CC(C)C[C@H](NC(=O)[C@H](CCCCN)NC(=O)[C@H](CCCN=C(N)N)NC(=O)[C@H](C)NC(=O)[C@H](CO)NC(=O)[C@H](CCCCN)NC(=O)[C@H](CCCN=C(N)N)NC(=O)[C@H](C)NC(=O)CNC(=O)[C@@H](NC(=O)[C@H](Cc1ccccc1)NC(=O)CNC(=O)CNC(=O)CNCc1ccccc1)[C@@H](C)O)C(=O)N[C@@H](C)C(=O)N[C@@H](CC(N)=O)C(=O)N[C@@H](CCC(N)=O)C(N)=O | – | – | – | – | – | Emax [14]: inactive; Emax [15]: inactive; pKb [16]: 6.21; Log EC50 [17]: inactive; pKb [18]: 6.07; Log EC50 [19]: inactive |
| C[C@H](NC(=O)CNC(=O)[C@@H](NC(=O)[C@H](Cc1ccccc1)NC(=O)CNC(=O)CNC(=O)[C@@H](N)Cc1ccccc1)[C@@H](C)O)C(=O)N[C@@H](CCCN=C(N)N)C(=O)N[C@@H](CCCCN)C(=O)N[C@@H](CO)C(=O)N[C@@H](C)C(=O)N[C@@H](CCCN=C(N)N)C(=O)N[C@@H](CCCCN)C(=O)N[C@@H](CCCN=C(N)N)C(=O)N[C@@H](CCCCN)C(=O)N[C@@H](CC(N)=O)C(=O)N[C@@H](CCC(N)=O)C(N)=O | – | 0.00692 nM | 0.1 nM | 0.759 nM | 1.12 nM | – |
| C[C@H](NC(=O)CNC(=O)[C@@H](NC(=O)[C@H](Cc1ccc(F)cc1)NC(=O)CNC(=O)CNC(=O)[C@@H](N)Cc1ccccc1)[C@@H](C)O)C(=O)N[C@@H](CCCNC(=N)N)C(=O)N[C@@H](CCCCN)C(=O)N[C@@H](CO)C(=O)N[C@@H](C)C(=O)N[C@@H](CCCNC(=N)N)C(=O)N[C@@H](CCCCN)C(=O)N[C@@H](CCCNC(=N)N)C(=O)N[C@@H](CCCCN)C(=O)N[C@@H](CC(N)=O)C(=O)N[C@@H](CCC(N)=O)C(N)=O | – | 0.00479 nM | – | 0.437 nM | 1.05 nM | – |
